Here are results for 20 compounds from ChEMBL document CHEMBL2046311, “Design, synthesis, and molecular hybrids of caudatin and cinnamic acids as novel anti-hepatitis B virus agents” (Eur J Med Chem, 2012).

What is called pIC50 is the IC50 on a negative log10 scale, so that one unit is a factor of ten. Usually CC50 stands for the concentration that lowers cell viability or growth by half. The low end stands for greater toxicity to the cells, the high end for lower toxicity to the cells.

In series [1] the test system is Hepatitis B virus. The series is described as follows: Antiviral activity against Hepatitis B virus infected in human HepG2(2.2.15) cells assessed as inhibition of viral DNA replication by PCR analysis. In kind it is functional, organism-based. Summed up: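 HepG 2.2.15 cells grown in RPMI-1640 with 10% fetal calf serum, […] and penicillin/streptomycin at 37 °C, 5% CO2. Compounds added in DMSO, kept below 2.5 μL/mL. HBV DNA quantified by SYBR Green real-time PCR with HBV-specific primers spanning 541–591 bp. IC50 values are means of at least two experiments.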

Series [2] has as its system Hepatitis B virus. The series is described as follows: Antiviral activity against Hepatitis B virus infected in human HepG2(2.2.15) cells assessed as inhibition of viral e antigen secretion by ELISA. Type of series: functional, organism-based. Summed up: (§1)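 HepG 2.2.15 cells in RPMI-1640 with 10% fetal calf serum at 37 °C, 5% CO2. Compounds dissolved in DMSO, culture DMSO below 2.5 μL/mL. Secreted HBeAg and HBsAg measured by ELISA. IC50 values are means of at least two experiments.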
On the technique in general: An ELISA detects its analyte on a solid surface through an enzyme-linked reagent.

The subject of series [3] is Hepatitis B virus. In words: Antiviral activity against Hepatitis B virus infected in human HepG2(2.2.15) cells assessed as inhibition of viral surface antigen secretion by ELISA. In kind it is functional, organism-based. Summed up:
as §1

Series [4] can be described thus: Selectivity index, ratio of CC50 for human HepG2(2.2.15) cells to IC50 for Hepatitis B virus infected in human HepG2(2.2.15) cells assessed as inhibition of viral DNA replication. In kind it is functional. Summed up:
(§2)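 SI calculated as CC50 (MTT, HepG 2.2.15) divided by IC50 for the named read-out (HBV DNA by real-time PCR, or HBeAg or HBsAg secretion by ELISA), in the same cell line.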

Series [5] is described as follows: Selectivity index, ratio of CC50 for human HepG2(2.2.15) cells to IC50 for Hepatitis B virus infected in human HepG2(2.2.15) cells assessed as inhibition of viral surface antigen secretion. In kind it is functional. The essentials: as §2
A short description of series [6]: Selectivity index, ratio of CC50 for human HepG2(2.2.15) cells to IC50 for Hepatitis B virus infected in human HepG2(2.2.15) cells assessed as inhibition of viral e antigen secretion. In kind it is functional. The essentials:
as §2

The nature of series [7]: Cytotoxicity against human HepG2(2.2.15) cells by modified-MTT assay. Type of series: cell-based. The essentials: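 HepG 2.2.15 cells in RPMI-1640 with 10% fetal calf serum at 37 °C, 5% CO2. Compounds in DMSO, final DMSO below 2.5 μL/mL. Viability read by modified MTT method. CC50 is the mean of at least two experiments.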

Each structure is given as a SMILES string. pIC50: −log10 of the molar value.

Regarding `COc1ccccc1/C=C/C(=O)O[C@H]1CC[C@@]2(C)C(=CC[C@]3(O)[C@@H]2C[C@@H](OC(=O)/C=C(\C)C(C)C)[C@@]2(C)[C@]3(O)CC[C@@]2(O)C(C)=O)C1`, the pIC50 in series [1] is 5.14; in series [2] it was 3.12; in series [3], 4.19. In addition, the “Ratio CC50/IC50” value in series [4] is reported as greater than 324.1; in series [5], greater than 36.9; in series [6] it was greater than 3.1. This compound also displayed a CC50 in series [7] greater than 2370 µM.

`CCOc1cccc(/C=C/C(=O)O[C@H]2CC[C@@]3(C)C(=CC[C@]4(O)[C@@H]3C[C@@H](OC(=O)/C=C(\C)C(C)C)[C@@]3(C)[C@]4(O)CC[C@@]3(O)C(C)=O)C2)c1`: the pIC50 was 5.03 in series [1], 3.85 in series [2] and 4.60 in series [3]. In addition, the entries for the “Ratio CC50/IC50” value in series [4], in series [5] and in series [6] were greater than 230.1, greater than 85.9 and greater than 15.2, respectively. This compound returned a CC50 in series [7] greater than 2140 µM.

For the compound `CC(=O)[C@]1(O)CC[C@@]2(O)[C@]1(C)[C@H](OC(=O)/C=C(\C)C(C)C)C[C@@H]1[C@@]3(C)CC[C@H](OC(=O)/C=C/c4ccc(Cl)c(Cl)c4)CC3=CC[C@]12O`, the results for the pIC50 in series [1], in series [2] and in series [3] were 4.85, 3.02 and 3.95, respectively. The “Ratio CC50/IC50” value in series [4] is greater than 101.2; in series [5], greater than 12.7; in series [6], greater than 1.5. This compound had a CC50 in series [7] greater than 1420 µM.

Consider `CC(=O)[C@]1(O)CC[C@@]2(O)[C@]1(C)[C@H](OC(=O)/C=C(\C)C(C)C)C[C@@H]1[C@@]3(C)CC[C@H](OC(=O)/C=C/c4ccc(Cl)cc4Cl)CC3=CC[C@]12O`, for which the figures for the pIC50 in series [1], in series [2] and in series [3] were 4.84, 2.93 and 3.67, respectively. Further, the “Ratio CC50/IC50” value in series [4] is given as greater than 130.3; in series [5] it was greater than 8.8; in series [6], greater than 1.6. The compound further gave a CC50 in series [7] greater than 1890 µM.

In the case of `CC(=O)[C@]1(O)CC[C@@]2(O)[C@]1(C)[C@H](OC(=O)/C=C(\C)C(C)C)C[C@@H]1[C@@]3(C)CC[C@H](OC(=O)/C=C/c4cccc([N+](=O)[O-])c4)CC3=CC[C@]12O`, the pIC50 is 4.25 in series [1], 3.68 in series [2] and 4.30 in series [3]. Further, the entries for the “Ratio CC50/IC50” value in series [4], in series [5] and in series [6] were greater than 28.1, greater than 31.7 and greater than 7.7, respectively. In series [7], this compound displayed a CC50 greater than 1590 µM.

In the case of `CC(=O)[C@]1(O)CC[C@@]2(O)[C@]1(C)[C@H](OC(=O)/C=C(\C)C(C)C)C[C@@H]1[C@@]3(C)CC[C@H](OC(=O)/C=C/c4cc(C(F)(F)F)cc(C(F)(F)F)c4)CC3=CC[C@]12O`, the pIC50 is less than 3.49 in series [1], 3.21 in series [2] and 3.36 in series [3]. In addition, the entries for the “Ratio CC50/IC50” value in series [5] and in series [6] were greater than 3 and greater than 2.1, respectively. Moreover, the CC50 in series [7] was greater than 1280 µM.

Consider `CC(=O)[C@]1(OC(=O)/C=C/c2ccccc2[N+](=O)[O-])CC[C@@]2(O)[C@]1(C)[C@H](OC(=O)/C=C(\C)C(C)C)C[C@@H]1[C@@]3(C)CC[C@H](OC(=O)/C=C/c4ccccc4[N+](=O)[O-])CC3=CC[C@]12O`, for which the pIC50 in series [1] was less than 3.36; in series [2], 3.28; in series [3], 3.94. Besides, the “Ratio CC50/IC50” value in series [5] is listed as greater than 15; in series [6] it was greater than 3.3. In series [7], this compound came in with a CC50 greater than 1740 µM.

As to `CC(=O)[C@]1(OC(=O)/C=C/c2ccc(Cl)cc2)CC[C@@]2(O)[C@]1(C)[C@H](OC(=O)/C=C(\C)C(C)C)C[C@@H]1[C@@]3(C)CC[C@H](OC(=O)/C=C/c4ccc(Cl)cc4)CC3=CC[C@]12O`, the negative logarithm of the IC50 (pIC50) in series [1], in series [2] and in series [3] was less than 3.54 each time. In addition, the CC50 in series [7] is greater than 1160 µM.

Consider `COc1cccc(/C=C/C(=O)O[C@H]2CC[C@@]3(C)C(=CC[C@]4(O)[C@@H]3C[C@@H](OC(=O)/C=C(\C)C(C)C)[C@@]3(C)[C@]4(O)CC[C@@]3(OC(=O)/C=C/c3cccc(OC)c3)C(C)=O)C2)c1`, for which the pIC50 in series [1] is less than 3.47; in series [2], less than 2.86; in series [3], less than 2.86. In series [7], this compound registered a CC50 greater than 1370 µM.

Consider `CC(=O)Oc1ccc(/C=C/C(=O)O[C@H]2CC[C@@]3(C)C(=CC[C@]4(O)[C@@H]3C[C@@H](OC(=O)/C=C(\C)C(C)C)[C@@]3(C)[C@]4(O)CC[C@@]3(O)C(C)=O)C2)cc1`, for which the pIC50 was 5.47 in series [1], 3.64 in series [2] and greater than 5.16 in series [3]. In addition, the “Ratio CC50/IC50” value in series [4] was less than 2. In addition, in series [7], the CC50 was less than 6.96 µM.

As for `CC(=O)[C@]1(O)CC[C@@]2(O)[C@]1(C)[C@H](OC(=O)/C=C(\C)C(C)C)C[C@@H]1[C@@]3(C)CC[C@H](OC(=O)/C=C/c4cccc(OC(F)(F)F)c4)CC3=CC[C@]12O`, the figures for the pIC50 in series [1], in series [2] and in series [3] were 5.24, less than 3.23 and 3.63, respectively. Besides, the “Ratio CC50/IC50” value in series [4] worked out at 102.3; in series [5], 2.5. The compound also had a CC50 in series [7] of 584 µM.

As for `CC(=O)[C@]1(O)CC[C@@]2(O)[C@]1(C)[C@H](OC(=O)/C=C(\C)C(C)C)C[C@@H]1[C@@]3(C)CC[C@H](OC(=O)/C=C/c4ccc(O)c(O)c4)CC3=CC[C@]12O`, the pIC50 is 5.04 in series [1], less than 3.25 in series [2] and 4.79 in series [3]. In series [7], this compound registered a CC50 of 8.49 µM.

Turning to `CC(=O)[C@]1(O)CC[C@@]2(O)[C@]1(C)[C@H](OC(=O)/C=C(\C)C(C)C)C[C@@H]1[C@@]3(C)CC[C@H](OC(=O)/C=C/c4c(F)c(F)c(F)c(F)c4F)CC3=CC[C@]12O`, the pIC50 is 5.00 in series [1], 3.45 in series [2] and 4.58 in series [3]. For the same compound, the half-maximal cytotoxic concentration (CC50) in series [7] is less than 8.22 µM.

For `CC(=O)[C@]1(O)CC[C@@]2(O)[C@]1(C)[C@H](OC(=O)/C=C(\C)C(C)C)C[C@@H]1[C@@]3(C)CC[C@H](OC(=O)/C=C/c4cccc(C(F)(F)F)c4)CC3=CC[C@]12O`, the pIC50 in series [1] was 4.83; in series [2], less than 2.92; in series [3], 3.95. The “Ratio CC50/IC50” value is 48.3 in series [4] and 6.4 in series [5]. Further, the CC50 in series [7] was 718 µM.

Consider `CC(=O)[C@]1(O)CC[C@@]2(O)[C@]1(C)[C@H](OC(=O)/C=C(\C)C(C)C)C[C@@H]1[C@@]3(C)CC[C@H](OC(=O)/C=C/c4ccc(Cl)cc4)CC3=CC[C@]12O`, for which the pIC50 in series [1] is 4.79; in series [2], less than 3.15; in series [3] it was 3.92. Further, the “Ratio CC50/IC50” value came to 43.1 in series [4] and 5.9 in series [5]. The compound also showed a CC50 in series [7] of 701 µM.

Regarding `CC(=O)[C@]1(O)CC[C@@]2(O)[C@]1(C)[C@H](OC(=O)/C=C(\C)C(C)C)C[C@@H]1[C@@]3(C)CC[C@H](OC(=O)/C=C/c4ccc(C)cc4)CC3=CC[C@]12O`, the negative logarithm of the IC50 (pIC50) in series [1] was 4.92; in series [2], less than 3.26; in series [3], 3.97. Further, the “Ratio CC50/IC50” value in series [4] was found to be 46; in series [5], 5.1. In series [7], this compound returned a CC50 of 550 µM.

For the compound `COc1cc(/C=C/C(=O)O[C@H]2CC[C@@]3(C)C(=CC[C@]4(O)[C@@H]3C[C@@H](OC(=O)/C=C(\C)C(C)C)[C@@]3(C)[C@]4(O)CC[C@@]3(O)C(C)=O)C2)ccc1OC(C)=O`, the pIC50 was 5.36 in series [1], 3.19 in series [2] and greater than 5.00 in series [3]. In addition, the “Ratio CC50/IC50” value in series [4] was less than 2.3. This compound registered a CC50 in series [7] of less than 9.97 µM.

For `CC(=O)[C@]1(O)CC[C@@]2(O)[C@]1(C)[C@H](OC(=O)/C=C(\C)C(C)C)C[C@@H]1[C@@]3(C)CC[C@H](O)CC3=CC[C@]12O` [CAUDATIN], the pIC50 in series [2] was less than 3.74. For the same compound, the “Ratio CC50/IC50” value in series [4] is 6; in series [5], 1.7; in series [6], less than 1.3.

`COc1ccc(/C=C/C(=O)O[C@H]2CC[C@@]3(C)C(=CC[C@]4(O)[C@@H]3C[C@@H](OC(=O)/C=C(\C)C(C)C)[C@@]3(C)[C@]4(O)CC[C@@]3(OC(=O)/C=C/c3ccc(OC)c(OC)c3)C(C)=O)C2)cc1OC`: the pIC50 in series [1] was less than 3.51; in series [2] it was 3.20; in series [3], 3.28. Further, the “Ratio CC50/IC50” value in series [5] was greater than 2.3; in series [6] it was greater than 1.9. The CC50 in series [7] was greater than 1210 µM.

Turning to `C[C@H](Cn1cnc2c(N)ncnc21)OCP(=O)(O)O` [TENOFOVIR ANHYDROUS], the pIC50 in series [1] was 6.17; in series [2], 2.94. Moreover, the “Ratio CC50/IC50” value is on record as greater than 2560.2 in series [4], greater than 1.2 in series [5] and greater than 1.5 in series [6]. Besides, the 50% cytotoxic concentration (CC50) in series [7] is greater than 1740 µM.
